Results from ChEMBL document CHEMBL4145598, “Discovery and Development of 8-Substituted Cycloberberine Derivatives as Novel Antibacterial Agents against MRSA” (ACS Med Chem Lett, 2018).
Active and inactive are the calls of the source. The calls are words filed in the database; no cut-off is given here.

Key:
Staphylococcus aureus [1] = test: Antimicrobial activity against vancomycin-intermediate Staphylococcus aureus ATCC 700699 after 18 hrs by agar dilution assay; assay type: functional; settings: ATCC 700699, 18 h
Procedure, shortened: (§1)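 MICs in μg/mL against drug-resistant S. aureus (MRSA/VISA) by standard methods, with levofloxacin as the reference drug. ATCC strains were used.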

Staphylococcus aureus [2] = test: Antimicrobial activity against methicillin-resistant Staphylococcus aureus isolate 12-3 after 18 hrs by agar dilution assay; assay type: functional; settings: isolate 12-3, 18 h
Procedure, shortened: (§2)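 Drug-resistant S. aureus (MRSA/VISA) panel. It includes ATCC reference strains and clinical isolates from patients in Chinese hospitals. MIC was determined by standard methods and reported in μg/mL, with levofloxacin as the reference drug.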

Staphylococcus aureus [3] = test: Antimicrobial activity against methicillin-resistant Staphylococcus aureus isolate 13-18 after 18 hrs by agar dilution assay; assay type: functional; settings: isolate 13-18, 18 h; procedure, shortened: as §2
Staphylococcus aureus [4] = test: Antimicrobial activity against methicillin-resistant Staphylococcus aureus isolate 12-13 after 18 hrs by agar dilution assay; assay type: functional; settings: isolate 12-13, 18 h; procedure, shortened: as §2
[5] = Cytotoxicity against human A549 cells assessed as decrease in cell viability after 24 hrs by MTT assay; assay type: cell-based
Procedure, shortened: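 A549 cells were treated with compound at a series of concentrations for 24 h, and viability was read by MTT assay. Controls received 0.4% (v/v) DMSO. CC50 is given in μg/mL.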

Staphylococcus aureus [6] = test: Antimicrobial activity against methicillin-sensitive Staphylococcus aureus isolate 13-19 after 18 hrs by agar dilution assay; assay type: functional; settings: isolate 13-19, 18 h
Staphylococcus aureus [7] = test: Antimicrobial activity against methicillin-sensitive Staphylococcus aureus isolate 15 after 18 hrs by agar dilution assay; assay type: functional; settings: isolate 15, 18 h
Staphylococcus aureus [8] = test: Antimicrobial activity against methicillin-sensitive Staphylococcus aureus ATCC 29213 after 18 hrs by agar dilution assay; assay type: functional; settings: ATCC 29213, 18 h
Staphylococcus aureus [9] = test: Antimicrobial activity against methicillin-resistant Staphylococcus aureus ATCC-BAA-1708 after 18 hrs by agar dilution assay; assay type: functional; settings: ATCC-BAA-1708, 18 h; procedure, shortened: as §2
Staphylococcus aureus [10] = test: Antimicrobial activity against methicillin-resistant Staphylococcus aureus isolate 12-16 after 18 hrs by agar dilution assay; assay type: functional; settings: isolate 12-16, 18 h; procedure, shortened: as §2
Staphylococcus aureus [11] = test: Antimicrobial activity against methicillin-sensitive Staphylococcus aureus isolate 13-20 after 18 hrs by agar dilution assay; assay type: functional; settings: isolate 13-20, 18 h
Staphylococcus hominis = test: Antimicrobial activity against Staphylococcus hominis ATCC 35982 after 18 hrs by agar dilution assay; assay type: functional; settings: ATCC 35982, 18 h
Staphylococcus aureus [12] = test: Antimicrobial activity against methicillin-sensitive Staphylococcus aureus isolate 13-21 after 18 hrs by agar dilution assay; assay type: functional; settings: isolate 13-21, 18 h
[13] = system: Staphylococcus epidermidis; test: Antimicrobial activity against methicillin-sensitive Staphylococcus epidermidis isolate 13-1 after 18 hrs by agar dilution assay; assay type: functional; settings: isolate 13-1, 18 h
Staphylococcus aureus [14] = test: Antimicrobial activity against methicillin-resistant Staphylococcus aureus isolate 12-8 after 18 hrs by agar dilution assay; assay type: functional; settings: isolate 12-8, 18 h; procedure, shortened: as §2
[15] = system: Staphylococcus epidermidis; test: Antimicrobial activity against methicillin-sensitive Staphylococcus epidermidis ATCC 12228 after 18 hrs by agar dilution assay; assay type: functional; settings: ATCC 12228, 18 h
Staphylococcus aureus [16] = test: Antimicrobial activity against vancomycin-intermediate Staphylococcus aureus ATCC 700698 after 18 hrs by agar dilution assay; assay type: functional; settings: ATCC 700698, 18 h; procedure, shortened: as §1
Staphylococcus aureus [17] = test: Antimicrobial activity against methicillin-resistant Staphylococcus aureus isolate 13-23 after 18 hrs by agar dilution assay; assay type: functional; settings: isolate 13-23, 18 h; procedure, shortened: as §2
Staphylococcus aureus [18] = test: Antimicrobial activity against methicillin-resistant Staphylococcus aureus ATCC 33591 after 18 hrs by agar dilution assay; assay type: functional; settings: ATCC 33591, 18 h; procedure, shortened: as §2
Staphylococcus aureus [19] = test: Antimicrobial activity against methicillin-sensitive Staphylococcus aureus isolate 13-17 after 18 hrs by agar dilution assay; assay type: functional; settings: isolate 13-17, 18 h
[20] = system: Staphylococcus saprophyticus; test: Antimicrobial activity against Staphylococcus saprophyticus ATCC 15305 after 18 hrs by agar dilution assay; assay type: functional; settings: ATCC 15305, 18 h
[21] = Stability in Sprague-Dawley rat blood assessed as parent compound remaining at […] after 420 mins by LC-MS/MS analysis; assay type: ADME, tissue-based; settings: read-out: Stability
DNA = test: Binding affinity to Escherichia coli DH5-alpha supercoiled pET-32a DNA assessed as conversion of closed circular form to open circular form of DNA at 61.5 to 492 ug/ml after 4 hrs by agarose gel electrophoresis; assay type: nucleic-acid assay
Procedure, shortened: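 Supercoiled pET-32a plasmid DNA was incubated with compound at increasing concentrations for 4 h at 37 °C under physiological conditions. DNA forms were resolved by agarose gel electrophoresis.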

Compound	MIC (Staphylococcus aureus [1]) [mg/L]	MIC (Staphylococcus aureus [2]) [mg/L]	MIC (Staphylococcus aureus [3]) [mg/L]	MIC (Staphylococcus aureus [4]) [mg/L]	MIC (Staphylococcus aureus [6]) [mg/L]	MIC (Staphylococcus aureus [7]) [mg/L]	MIC (Staphylococcus aureus [8]) [mg/L]	MIC (Staphylococcus aureus [9]) [mg/L]	MIC (Staphylococcus aureus [10]) [mg/L]	MIC (Staphylococcus aureus [11]) [mg/L]	MIC (Staphylococcus hominis) [mg/L]	MIC (Staphylococcus aureus [12]) [mg/L]	MIC [13] [mg/L]	MIC (Staphylococcus aureus [14]) [mg/L]	MIC [15] [mg/L]	MIC (Staphylococcus aureus [16]) [mg/L]	MIC (Staphylococcus aureus [17]) [mg/L]	MIC (Staphylococcus aureus [18]) [mg/L]	MIC (Staphylococcus aureus [19]) [mg/L]	MIC [20] [mg/L]	also measured
COc1ccc2c(c[n+]3c4c2ccc2c5c(cc(c24)CC3)OCO5)c1OC(C)=O.[Cl-]	32	4	1	4	8	2	1	8	2	2	2	4	2	8	1	16	2	4	1	4	CC50 at 24 h [5]: > 33.6 mg/L
COc1ccc2c(c[n+]3c4c2ccc2c5c(cc(c24)CC3)OCO5)c1NC(=O)c1csnn1.[Cl-]	8	2	2	4	2	4	2	2	2	2	2	2	2	2	4	16	2	2	2	4	remaining at 7 h [21]: 57.2%; CC50 at 24 h [5]: 16.1 mg/L; Activity (DNA): Active
COc1ccc2c(c[n+]3c4c2ccc2c5c(cc(c24)CC3)OCO5)c1OCC(=O)C12CC3CC(CC(C3)C1)C2.[Br-]	8	4	4	4	4	2	4	4	2	4	2	2	2	4	2	8	2	2	2	2	remaining at 7 h [21]: 58%; CC50 at 24 h [5]: 2 mg/L
COc1ccc2c(c[n+]3c4c2ccc2c5c(cc(c24)CC3)OCO5)c1OCC(=O)c1ccc(C)cc1.[Br-]	> 64	4	4	4	4	8	4	8	4	8	4	4	8	8	2	> 64	4	4	4	4	
COc1ccc2c(c[n+]3c4c2ccc2c5c(cc(c24)CC3)OCO5)c1N.[Cl-]	4	8	8	4	8	4	4	4	4	4	8	8	8	4	8	64	8	4	4	8	
C[C@H]1COc2c(N3CCN(C)CC3)c(F)cc3c(=O)c(C(=O)O)cn1c23.C[C@H]1COc2c(N3CCN(C)CC3)c(F)cc3c(=O)c(C(=O)O)cn1c23.O [LEVOFLOXACIN]	2	32	32	32	0.5	0.125	0.06	16	32	0.125	0.125	0.25	0.125	32	0.06	32	32	0.125	0.125	0.5	
COc1ccc2c(c[n+]3c4c2ccc2c5c(cc(c24)CC3)OCO5)c1OCC(=O)c1ccc(C(F)(F)F)cc1.[Br-]	> 64	> 64	> 64	> 64	> 64	> 64	> 64	> 64	> 64	> 64	> 64	> 64	> 64	> 64	> 64	> 64	> 64	> 64	> 64	> 64	
COc1ccc(C(=O)COc2c(OC)ccc3c2c[n+]2c4c3ccc3c5c(cc(c34)CC2)OCO5)cc1C(F)(F)F.[Br-]	> 64	4	8	4	4	4	4	16	8	4	4	8	8	8	4	> 64	4	4	4	4	
COc1ccc2c(c[n+]3c4c2ccc2c5c(cc(c24)CC3)OCO5)c1NCc1ccco1.[Cl-]	> 64	32	64	32	16	32	32	> 64	64	32	32	32	64	64	32	> 64	64	64	32	32	
COc1ccc2c(c[n+]3c4c2ccc2c5c(cc(c24)CC3)OCO5)c1NC(=O)c1ccccn1.[Cl-]	> 64	> 64	> 64	> 64	> 64	> 64	> 64	> 64	> 64	> 64	> 64	> 64	> 64	> 64	> 64	> 64	> 64	> 64	> 64	> 64	
COc1cccc(C(=O)COc2c(OC)ccc3c2c[n+]2c4c3ccc3c5c(cc(c34)CC2)OCO5)c1.[Br-]	> 64	16	4	8	4	32	16	64	8	8	64	16	8	16	16	> 64	16	4	4	8	
